Laboratory results taken from ChEMBL document CHEMBL3425440, “ent-Kaurane Diterpenoids from Chinese Liverworts and Their Antitumor Activities through Michael Addition As Detected in Situ by a Fluorescence Probe” (J Med Chem, 2015).

Assays:
[1] = system: DU-145; test: Cytotoxicity against human DU145 cells assessed as cell viability after 24 hrs by MTT assay; type: functional, cell-based; conditions: DU-145, 24 h
Procedure, shortened: (§1)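 Cells grown to about 50−70% confluence at 37 °C, 5% CO2, then exposed to compounds 24 h (DMSO vehicle control, cisplatin positive control). MTT (5 mg/mL stock) added for 4 h, formazan dissolved in DMSO, absorbance read at 570 nm. IC50 derived from percent viability; at least three independent experiments, mean ± SD.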

[2] = Cytotoxicity against human Saos2 cells assessed as cell viability after 24 hrs by MTT assay; type: functional, cell-based; conditions: SAOS-2, 24 h; procedure, shortened: as §1
[3] = Cytotoxicity against human T24 cells assessed as cell viability after 24 hrs by MTT assay; type: functional, cell-based; conditions: T-24, 24 h; procedure, shortened: as §1
[4] = system: MDA-MB-231; test: Cytotoxicity against human MDA-MB-231 cells assessed as cell viability after 24 hrs by MTT assay; type: functional, cell-based; conditions: MDA-MB-231, 24 h; procedure, shortened: as §1
[5] = system: LoVo; test: Cytotoxicity against human LoVo cells assessed as cell viability after 24 hrs by MTT assay; type: functional, cell-based; procedure, shortened: as §1
[6] = Cytotoxicity against human SKOV3 cells assessed as cell viability after 24 hrs by MTT assay; type: functional, cell-based; conditions: SK-OV-3, 24 h; procedure, shortened: as §1
[7] = Cytotoxicity against human HL60 cells assessed as cell viability after 24 hrs by MTT assay; type: functional, cell-based; conditions: HL-60, 24 h; procedure, shortened: as §1
[8] = Cytotoxicity against human RWPE1 cells assessed as cell viability after 24 hrs by MTT assay; type: cell-based; conditions: RWPE-1, 24 h; procedure, shortened: as §1
[9] = Cytotoxicity against human PC3 cells assessed as cell viability after 24 hrs by MTT assay; type: functional, cell-based; conditions: PC-3, 24 h; procedure, shortened: as §1
[10] = system: NCI-H1299; test: Cytotoxicity against human NCI-H1299 cells assessed as cell viability after 24 hrs by MTT assay; type: functional, cell-based; conditions: NCI-H1299, 24 h; procedure, shortened: as §1
[11] = system: LNCaP; test: Cytotoxicity against human LNCAP cells assessed as cell viability after 24 hrs by MTT assay; type: functional, cell-based; procedure, shortened: as §1
[12] = Cytotoxicity against human A172 cells assessed as cell viability after 24 hrs by MTT assay; type: functional, cell-based; conditions: A 172, 24 h; procedure, shortened: as §1
[13] = system: K562; test: Cytotoxicity against human K562 cells assessed as cell viability after 24 hrs by MTT assay; type: functional, cell-based; conditions: K562, 24 h; procedure, shortened: as §1
[14] = Cytotoxicity against human SH-SY5Y cells assessed as cell viability after 24 hrs by MTT assay; type: functional, cell-based; procedure, shortened: as §1

| Structure (SMILES) | IC50 [1] [µM] | IC50 [2] [µM] | IC50 [3] [µM] | IC50 [4] [µM] | IC50 [5] [µM] | IC50 [6] [µM] | IC50 [7] [µM] | IC50 [8] [µM] | IC50 [9] [µM] | IC50 [10] [µM] | IC50 [11] [µM] | IC50 [12] [µM] | IC50 [13] [µM] | IC50 [14] [µM] |
| --- | --- | --- | --- | --- | --- | --- | --- | --- | --- | --- | --- | --- | --- | --- |
| C[C@@H]1C(=O)[C@H]2C[C@]1(O)CC1=C2[C@]2(C)CCC[C@@](C)(CO)[C@H]2CC1 | > 50 | > 50 | > 50 | > 50 | > 50 | > 50 | > 50 | > 50 | > 50 | > 50 | > 50 | > 50 | > 50 | > 50 |
| C=C1[C@@H]2CC(=O)[C@H]3[C@]4(C)CCCC(C)(C)[C@H]4[C@@H](O)[C@@H](O)[C@]3(C2)[C@@H]1O | > 50 | > 50 | > 50 | > 50 | > 50 | > 50 | > 50 | > 50 | > 50 | > 50 | > 50 | > 50 | > 50 | > 50 |
| C=C1[C@@H]2CC[C@H]3[C@]4(C)CCCC(C)(C)[C@H]4CC[C@]3(C2)[C@@H]1O | > 50 | > 50 | > 50 | > 50 | > 50 | > 50 | > 50 | > 50 | > 50 | > 50 | > 50 | > 50 | > 50 | > 50 |
| C=C1[C@@H]2CC[C@@H]3[C@@](CC[C@@H]4C(C)(C)CC[C@H](O)[C@]43C)(C2)[C@@H]1O | > 50 | > 50 | > 50 | > 50 | > 50 | > 50 | > 50 | > 50 | > 50 | > 50 | > 50 | > 50 | > 50 | > 50 |
| C[C@H]1C(=O)[C@@]23CC[C@@H]4C(C)(C)CCC[C@@]4(C)[C@@H]2[C@@H](O)C[C@@H]1C3 | > 50 | > 50 | > 50 | > 50 | > 50 | > 50 | > 50 | > 50 | > 50 | > 50 | > 50 | > 50 | > 50 | > 50 |
| C=C1C(O)[C@@]23CC[C@H]4[C@@](C)(CCC[C@@]4(C)C(=O)O)[C@@H]2CC[C@]1(O)C3 (stereo not given in full) | > 50 | > 50 | > 50 | > 50 | > 50 | > 50 | > 50 | > 50 | > 50 | > 50 | > 50 | > 50 | > 50 | > 50 |
| C=C1[C@@H]2C[C@@H](O)[C@H]3[C@]4(C)CCCC(C)(C)[C@H]4CC[C@]3(C2)[C@@H]1O | > 50 | > 50 | > 50 | > 50 | > 50 | > 50 | > 50 | > 50 | > 50 | > 50 | > 50 | > 50 | > 50 | > 50 |
| C[C@@H]1C(=O)[C@@]23CC[C@@H]4C(C)(C)CCC[C@@]4(C)[C@@H]2[C@@H](O)C[C@@H]1C3 | > 50 | > 50 | > 50 | > 50 | > 50 | > 50 | > 50 | > 50 | > 50 | > 50 | > 50 | > 50 | > 50 | > 50 |
| C[C@@H]1C(=O)[C@@]23CC[C@@H]4[C@@](C)(CO)CCC[C@@]4(C)C2=CC[C@]1(O)C3 | > 50 | > 50 | > 50 | > 50 | > 50 | > 50 | > 50 | > 50 | > 50 | > 50 | > 50 | > 50 | > 50 | > 50 |
| C=C1[C@@H]2CC(=O)[C@H]3[C@]4(C)CCCC(C)(C)[C@H]4[C@@H](O)C[C@]3(C2)[C@@H]1O | > 50 | > 50 | > 50 | > 50 | > 50 | > 50 | > 50 | > 50 | > 50 | > 50 | > 50 | > 50 | > 50 | > 50 |
| C=C1C(=O)[C@@]23CC[C@@H]4[C@@](C)(CO)CCC[C@@]4(C)C2=CC[C@]1(O)C3 | 6.3 | 7.8 | 10.4 | 12.3 | 9 | 8.6 | 3.7 | 11.7 | 5.5 | 10.7 | 11.6 | 4.4 | 10.2 | 4.4 |
| C[C@H]1C(=O)[C@@]23C[C@H](O)[C@@H]4[C@@](C)(CO)CCC[C@@]4(C)C2=CC[C@]1(O)C3 | > 50 | > 50 | > 50 | > 50 | > 50 | > 50 | > 50 | > 50 | > 50 | > 50 | > 50 | > 50 | > 50 | > 50 |
| C=C1[C@@H]2CC[C@H]3[C@]4(C)CCC[C@](C)(C(=O)O)[C@H]4CC[C@]3(C2)[C@@H]1OC(C)=O | > 50 | > 50 | > 50 | > 50 | > 50 | > 50 | > 50 | > 50 | > 50 | > 50 | > 50 | > 50 | > 50 | > 50 |
| C=C1C(=O)[C@H]2C[C@@H]1CC1=C2[C@]2(C)CCC[C@](C)(CO)[C@H]2CC1 | > 50 | 35.5 | 49.1 | > 50 | 35.2 | > 50 | 23.6 | > 50 | > 50 | > 50 | > 50 | > 50 | 41.7 | 33.8 |
| C=C1[C@@H]2CC[C@H]3[C@]4(C)CCCC(C)(C)[C@H]4C[C@@H](O)[C@]3(C2)[C@H]1O | > 50 | > 50 | > 50 | > 50 | > 50 | > 50 | > 50 | > 50 | > 50 | > 50 | > 50 | > 50 | > 50 | > 50 |
